Data set [1] relates to Staphylococcus aureus. Put plainly: Antibacterial activity against Staphylococcus aureus ATCC 25923 assessed as reduction in bacterial growth incubated for 24 hrs in presence of curcumin. The data set is classed as functional.
For data set [2], the system named is Streptococcus pyogenes. The data set can be described thus: Antibacterial activity against Streptococcus pyogenes SPY2 assessed as reduction in bacterial growth incubated for 24 hrs in presence of curcumin. It is filed as functional.
For data set [3], the system named is Escherichia coli. The data set can be described thus: Antibacterial activity against Escherichia coli NCTC 12241 assessed as reduction in bacterial growth incubated for 24 hrs in presence of curcumin. It is filed as functional.
For data set [4], the system named is Acinetobacter baumannii. Put plainly: Antibacterial activity against Acinetobacter baumannii AB12 harboring OXA-23 assessed as reduction in bacterial growth incubated for 24 hrs in presence of curcumin. The data set is classed as functional.
Data set [5] relates to Acinetobacter baumannii. The data set can be described thus: Antibacterial activity against Acinetobacter baumannii AB16 harboring OXA-23 clone 2 assessed as reduction in bacterial growth incubated for 24 hrs in presence of curcumin. The data set is classed as functional.
Data set [6] concerns Pseudomonas aeruginosa. The data set can be described thus: Antibacterial activity against Pseudomonas aeruginosa PAO1 assessed as reduction in bacterial growth incubated for 24 hrs in presence of curcumin. It is filed as functional.
Data set [7] deals with Enterococcus faecalis. The data set can be described thus: Synergistic antibacterial activity against […] Enterococcus faecalis ATCC 29212 assessed as fractional inhibitory concentration index measured after 24 hrs in presence of curcumin by checkerboard assay. It is filed as functional. The method in brief:
(§1)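 FICI was derived from checkerboard MICs. Synergy was defined as FICI ≤ 0.5 and additive as FICI > 0.5−4.0. Where an MIC was not reached, the dilution above the maximum dose was used in the FICI calculation. Experiments were run in triplicate and reported as means.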

Data set [8] deals with Staphylococcus aureus. The data set can be described thus: Synergistic antibacterial activity against vancomycin-intermediate resistant Staphylococcus aureus Mu50 assessed as fractional inhibitory concentration index measured after 24 hrs in presence of curcumin by checkerboard assay. It is filed as functional. The method in brief: as §1
The test system of data set [9] is Streptococcus pyogenes. The data set can be described thus: Synergistic antibacterial activity against Streptococcus pyogenes SPY1 assessed as fractional inhibitory concentration index measured after 24 hrs in presence of curcumin by checkerboard assay. The data set is classed as functional. In outline: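 FICI calculated from combination MICs; ≤0.5 taken as synergy and >0.5–4.0 as additive. Where an MIC was not reached, the dilution above the highest concentration tested was used in the calculation. Run in triplicate and reported as means.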

Data set [10] deals with Escherichia coli. The data set can be described thus: Synergistic antibacterial activity against Escherichia coli EC204 harboring NDM-1 assessed as fractional inhibitory concentration index measured after 24 hrs in presence of curcumin by checkerboard assay. The data set is classed as functional. In outline:
as §1

Data set [11] concerns Acinetobacter baumannii. Put plainly: Synergistic antibacterial activity against Acinetobacter baumannii AB16 harboring OXA-23 clone 2 assessed as fractional inhibitory concentration index measured after 24 hrs in presence of curcumin by checkerboard assay. The data set is classed as functional. In outline:
as §1

In data set [12] the test system is Acinetobacter baumannii. The data set can be described thus: Synergistic antibacterial activity against Acinetobacter baumannii NCTC 19606 assessed as fractional inhibitory concentration index measured after 24 hrs in presence of curcumin by checkerboard assay. It is filed as functional. The method in brief:
as §1

Data set [13] deals with Pseudomonas aeruginosa. The data set can be described thus: Synergistic antibacterial activity against Pseudomonas aeruginosa PA30 harboring VIM-2 assessed as fractional inhibitory concentration index measured after 24 hrs in presence of curcumin by checkerboard assay. The data set is classed as functional. In outline: as §1
In data set [14] the test system is Acinetobacter baumannii. Put plainly: Antibacterial activity against Acinetobacter baumannii NCTC 19606 assessed as log reduction in colony forming units at MIC measured after 6 hrs by time kill assay. The data set is classed as functional. In outline: (§2)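 Time-kill in Mueller-Hinton 2 broth. Inoculum was a 1/1000 dilution of a 16 h overnight culture, about 10^6 CFU/mL, 10 mL per tube. Arms were each agent alone at ×1 MIC, or the combination at ×1 MIC plus ×0.5 MIC partner. Incubated at 37 °C with continuous agitation for 24 h. Samples taken at 0, 2, 4, 6 and 24 h, serially diluted and plated on IsoSensitest agar for CFU counts.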

Data set [15] has as its system Enterococcus faecalis. The data set can be described thus: Antibacterial activity against […] Enterococcus faecalis ATCC 29212 assessed as reduction in bacterial growth incubated for 24 hrs in presence of polymyxin B. The data set is classed as functional.
The subject of data set [16] is Streptococcus pyogenes. Put plainly: Antibacterial activity against Streptococcus pyogenes SPY2 assessed as reduction in bacterial growth incubated for 24 hrs in presence of polymyxin B. The data set is classed as functional.
The subject of data set [17] is Escherichia coli. The data set can be described thus: Antibacterial activity against Escherichia coli EC2 harboring CTX-M-15 assessed as reduction in bacterial growth incubated for 24 hrs in presence of polymyxin B. It is filed as functional.
Data set [18] concerns Escherichia coli. Put plainly: Antibacterial activity against Escherichia coli NCTC 12241 assessed as reduction in bacterial growth incubated for 24 hrs in presence of polymyxin B. It is filed as functional.
The subject of data set [19] is Acinetobacter baumannii. Put plainly: Antibacterial activity against Acinetobacter baumannii AB12 harboring OXA-23 assessed as reduction in bacterial growth incubated for 24 hrs in presence of polymyxin B. It is filed as functional.
In data set [20] the test system is Acinetobacter baumannii. Put plainly: Antibacterial activity against Acinetobacter baumannii NCTC 19606 assessed as reduction in bacterial growth incubated for 24 hrs in presence of polymyxin B. The data set is classed as functional.
Data set [21] deals with Pseudomonas aeruginosa. Put plainly: Antibacterial activity against Pseudomonas aeruginosa PAO1 assessed as reduction in bacterial growth incubated for 24 hrs in presence of polymyxin B. It is filed as functional.
Data set [22] concerns Pseudomonas aeruginosa. The data set can be described thus: Antibacterial activity against Pseudomonas aeruginosa PA30 harboring VIM-2 assessed as reduction in bacterial growth incubated for 24 hrs in presence of polymyxin B. It is filed as functional.
For data set [23], the system named is Acinetobacter baumannii. The data set can be described thus: Bactericidal activity against Acinetobacter baumannii NCTC 19606 assessed as log reduction in colony forming units at 0.5 fold MIC measured after 24 hrs in presence of polymyxin B at MIC by time kill assay. It is filed as functional. The method in brief:
as §2

Data set [24] deals with Acinetobacter baumannii. Put plainly: Bactericidal activity against Acinetobacter baumannii NCTC 19606 assessed as bacterial cell death at 0.5 fold MIC measured after 4 to 6 hrs in presence of polymyxin B at MIC by time kill assay relative to control. It is filed as functional. The note with it: time 4-6 hrs. In outline:
(§3)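 Time-kill in 10 mL Mueller-Hinton 2 broth, 37 °C with continuous agitation, 24 h. Inoculum was a 1/1000 dilution of a 16 h overnight culture, about 10^6 CFU/mL. Single agents at 1× MIC; combination at 1× MIC polymyxin B plus 0.5× MIC curcumin. Samples at 0, 2, 4, 6 and 24 h were serially diluted and plated on IsoSensitest agar for CFU/mL.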

Data set [25] has as its system Staphylococcus aureus. The data set can be described thus: Bactericidal activity against methicillin-resistant Staphylococcus aureus NCTC 12493 assessed as bacterial cell death at 0.5 fold MIC measured after 4 to 6 hrs hrs in presence of polymyxin B at MIC by time kill assay relative to control. The data set is classed as functional. The conditions noted are these: time 4-6 hrs. The method in brief:
as §3

Data set [26] concerns HaCaT. The data set can be described thus: Cytotoxicity against human HaCaT cells at 43.4 uM measured after 4 hrs in presence of 1.5 uM polymyxin B by CyTox 96 nonradioactive assay relative to control. The data set is classed as cell-based.
In data set [27] the test system is Streptococcus pyogenes. The data set can be described thus: Potentiation of polymyxin B-induced antibacterial activity against Streptococcus pyogenes SPY1 assessed as fold reduction in polymyxin B MIC measured after 24 hrs in presence of polymyxin B by checkerboard assay. It is filed as functional.
The subject of data set [28] is Escherichia coli. Put plainly: Potentiation of polymyxin B-induced antibacterial activity against Escherichia coli EC204 harboring NDM-1 assessed as fold reduction in polymyxin B MIC measured after 24 hrs in presence of polymyxin B by checkerboard assay. It is filed as functional.
Data set [29] relates to Pseudomonas aeruginosa. The data set can be described thus: Potentiation of polymyxin B-induced antibacterial activity against Pseudomonas aeruginosa PA14 assessed as fold reduction in polymyxin B MIC measured after 24 hrs in presence of polymyxin B by checkerboard assay. It is filed as functional.
Data set [30] has as its system Stenotrophomonas maltophilia. The data set can be described thus: Potentiation of polymyxin B-induced antibacterial activity against Stenotrophomonas maltophilia SMS01 assessed as fold reduction in polymyxin B MIC measured after 24 hrs in presence of polymyxin B by checkerboard assay. The data set is classed as functional.
In data set [31] the test system is Stenotrophomonas maltophilia. The data set can be described thus: Potentiation of polymyxin B-induced antibacterial activity against Stenotrophomonas maltophilia NCTC 10258 assessed as fold reduction in polymyxin B MIC measured after 24 hrs in presence of polymyxin B by checkerboard assay. The data set is classed as functional.

Each structure is given as a SMILES string. Where only a bound is given, the exact number is not on record here.

For orientation: MIC means the smallest concentration in the dilution series that meets the test's criterion for growth inhibition.

Take `CC[C@H](C)CCCCC(=O)N[C@@H](CCN)C(=O)N[C@H](C(=O)N[C@@H](CCN)C(=O)N[C@H]1CCNC(=O)[C@H]([C@@H](C)O)NC(=O)[C@H](CCN)NC(=O)[C@H](CCN)NC(=O)[C@H](CC(C)C)NC(=O)[C@@H](Cc2ccccc2)NC(=O)[C@H](CCN)NC1=O)[C@@H](C)O.O=S(=O)(O)O`: the MIC in [1] was 6.1 µM; in data set [2] it was 0.79 µM; in [3], 0.024 µM; in data set [4], 0.024 µM; in [5], 0.012 µM; in data set [6] it was 0.012 µM. For the same compound, the “fractional inhibitory concentration index (FICI)” value in data set [7] amounted to 0.251; in [8] it was 0.047; in [9] it was 0.094; in data set [10], 0.313; in data set [11], 0.068; in data set [12], 0.068. Besides, in data set [13], the “fractional inhibitory concentration index (FICI)” value turned out to be 0.563. In data set [14], the Activity was 2 log10CFU/ml.

For `COc1cc(/C=C/C(=O)CC(=O)/C=C/c2ccc(O)c(OC)c2)ccc1O` [CURCUMIN], the MIC in data set [15] worked out at 87 µM; in data set [16], 22 µM; in [17] it was 43 µM; in data set [18], 43 µM; in [19] it was 87 µM; in data set [20], 22 µM. Also, the figures for the MIC in data set [21] and in data set [22] were 43 µM and 174 µM, respectively. The Activity is more than 3 log10CFU/ml in data set [23], 100% in data set [24], 100% in [25] and 22% in [26]. Moreover, the “fold change (FC)” value in data set [27], in [28], in [29], in data set [30] and in [31] was 3 in each case.

(Values after ChEMBL document CHEMBL4715738, “In Vitro Antibacterial Activity of Curcumin-Polymyxin B Combinations against Multidrug-Resistant Bacteria Associated with Traumatic Wound Infections” (J Nat Prod, 2016).)
